Experimental findings from ChEMBL document CHEMBL1147718, “Design, synthesis, antibacterial, and QSAR studies of myristic acid derivatives” (2006) are described below.

In brackets after ≈: the same amount, converted by molar mass.

What all share (assay type): functional
Common to all, as to details: read-out: -Log MIC (converted)

One assay concerns Staphylococcus aureus. Nature of the assay: Antibacterial activity against Staphylococcus aureus. A digest of the protocol:
(§1)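 Serial dilution MIC in double strength nutrient broth-IP against S. aureus, M. luteus and E. coli. Derivatives dissolved in DMSO as […] stock. Activity reported as −log MIC.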

The subject of the next assay is Micrococcus luteus. The experiment in a line: Antibacterial activity against Micrococcus luteus. A digest of the protocol: as §1
The subject of another assay is Escherichia coli. Nature of the assay: Antibacterial activity against Escherichia coli. A digest of the protocol:
as §1

For the compound `CCCCCCCCCCCCCC(=O)N(CC)CC`, the results for the MIC in the assay on Staphylococcus aureus, in the assay with Micrococcus luteus and in the assay on Escherichia coli were 2630 µM (≈ 746 µg/mL), 2140 µM (≈ 606 µg/mL) and 2240 µM (≈ 635 µg/mL), respectively.
In the case of `CCCCCCCCCCCCCC(=O)Nc1ccc([N+](=O)[O-])cc1`, the MIC in the assay with Staphylococcus aureus is 1380 µM (≈ 481 µg/mL); in the assay with Micrococcus luteus, 1740 µM (≈ 606 µg/mL); in the assay on Escherichia coli, 2750 µM (≈ 960 µg/mL).
With `CCCCCCCCCCCCCC(=O)Nc1cccc([N+](=O)[O-])c1`, the MIC in the assay on Staphylococcus aureus was 2750 µM (≈ 960 µg/mL); in the assay with Micrococcus luteus, 3470 µM (≈ 1210 µg/mL); in the assay on Escherichia coli, 2750 µM (≈ 960 µg/mL).
For the compound `CCCCCCCCCCCCCC(=O)Nc1ccccc1`, the figures for the minimum inhibitory concentration (MIC) with Staphylococcus aureus, in the assay with Micrococcus luteus and in the assay on Escherichia coli were 1950 µM (≈ 592 µg/mL), 1950 µM (≈ 592 µg/mL) and 3160 µM (≈ 960 µg/mL), respectively.
For `CCCCCCCCCCCCCC(=O)Nc1cccc(Cl)c1`, the MIC is 1480 µM (≈ 500 µg/mL) in the assay on Staphylococcus aureus, 1170 µM (≈ 397 µg/mL) in the assay on Micrococcus luteus and 2690 µM (≈ 910 µg/mL) in the assay with Escherichia coli.
Take `CCCCCCCCCCCCCC(=O)Nc1ccc(Cl)cc1`: the MIC in the assay with Staphylococcus aureus was 1480 µM (≈ 500 µg/mL); in the assay on Micrococcus luteus it was 1480 µM (≈ 500 µg/mL); in the assay on Escherichia coli, 2690 µM (≈ 910 µg/mL).
In the case of `CCCCCCCCCCCCCC(=O)Nc1ccc(OC)cc1`, the MIC was 1510 µM (≈ 505 µg/mL) in the assay with Staphylococcus aureus, 1780 µM (≈ 593 µg/mL) in the assay with Micrococcus luteus and 2400 µM (≈ 800 µg/mL) with Escherichia coli.
Consider `CCCCCCCCCCCCCC(=O)Nc1ccccc1OC`, for which the values for the MIC in the assay with Staphylococcus aureus, in the assay with Micrococcus luteus and in the assay on Escherichia coli were 1510 µM (≈ 505 µg/mL), 1780 µM (≈ 593 µg/mL) and 2400 µM (≈ 800 µg/mL), respectively.
As for `CCCCCCCCCCCCCC(=O)NCCCC`, the MIC was 2140 µM (≈ 606 µg/mL) in the assay with Staphylococcus aureus, 2450 µM (≈ 696 µg/mL) with Micrococcus luteus and 3550 µM (≈ 1010 µg/mL) in the assay on Escherichia coli.
In the case of `CCCCCCCCCCCCCC(=O)NCCC`, the results for the MIC in the assay with Staphylococcus aureus, in the assay with Micrococcus luteus and in the assay on Escherichia coli were 2570 µM (≈ 693 µg/mL), 2570 µM (≈ 693 µg/mL) and 3720 µM (≈ 1000 µg/mL), respectively.
As for `CCCCCCCCCCCCCC(=O)Nc1ccccc1[N+](=O)[O-]`, the values for the MIC in the assay on Staphylococcus aureus, in the assay with Micrococcus luteus and in the assay with Escherichia coli were 1380 µM (≈ 481 µg/mL), 1740 µM (≈ 606 µg/mL) and 3470 µM (≈ 1210 µg/mL), respectively.
For `CCCCCCCCCCCCCC(=O)Nc1ccccc1Cl`, in that order: 1480 µM (≈ 500 µg/mL), 1780 µM (≈ 601 µg/mL) and 2690 µM (≈ 910 µg/mL).
Consider `CCCCCCCCCCCCCC(=O)OCc1ccccc1` [BENZYL TETRADECANOATE], for which the MIC is 1580 µM (≈ 505 µg/mL) in the assay with Staphylococcus aureus, 1860 µM (≈ 593 µg/mL) in the assay on Micrococcus luteus and 2510 µM (≈ 800 µg/mL) with Escherichia coli.
In the case of `CCCCCCCCCCCCCC(=O)OCCCC` [BUTYL TETRADECANOATE], the MIC was 2630 µM (≈ 748 µg/mL) in the assay on Staphylococcus aureus, 4370 µM (≈ 1240 µg/mL) with Micrococcus luteus and 3550 µM (≈ 1010 µg/mL) in the assay with Escherichia coli.
For `O=C(O)c1cn(C2CC2)c2cc(N3CCNCC3)c(F)cc2c1=O` [CIPROFLOXACIN] the same measures were 468 µM (≈ 155 µg/mL), 468 µM (≈ 155 µg/mL) and 468 µM (≈ 155 µg/mL).
For the compound `CCCCCCCCCCCCCC(=O)OCC` [ETHYL TETRADECANOATE], the MIC was 3890 µM (≈ 998 µg/mL) with Staphylococcus aureus, 2450 µM (≈ 629 µg/mL) with Micrococcus luteus and 2450 µM (≈ 629 µg/mL) with Escherichia coli.
As to `CCCCCCCCCCCCCC(=O)OCCCCCCC` [HEPTYL TETRADECANOATE], the MIC was 1230 µM (≈ 402 µg/mL) in the assay on Staphylococcus aureus, 1510 µM (≈ 494 µg/mL) with Micrococcus luteus and 2450 µM (≈ 802 µg/mL) in the assay with Escherichia coli.
As for `CCCCCCCCCCCCCC(=O)OCCCCCC` [HEXYL TETRADECANOATE], the MIC is 1580 µM (≈ 495 µg/mL) with Staphylococcus aureus, 1290 µM (≈ 403 µg/mL) with Micrococcus luteus and 2570 µM (≈ 803 µg/mL) in the assay on Escherichia coli.
Regarding `CCCCCCCCCCCCCC(=O)OCC(C)C` [ISOBUTYL TETRADECANOATE], the MIC in the assay with Staphylococcus aureus is 1740 µM (≈ 494 µg/mL); in the assay with Micrococcus luteus it was 1740 µM (≈ 494 µg/mL); with Escherichia coli, 3160 µM (≈ 900 µg/mL).
On to `CCCCCCCCCCCCCC(=O)OCCC(C)C` [ISOPENTYL TETRADECANOATE], for which the MIC is 1660 µM (≈ 495 µg/mL) with Staphylococcus aureus, 2000 µM (≈ 596 µg/mL) in the assay with Micrococcus luteus and 3020 µM (≈ 901 µg/mL) in the assay on Escherichia coli.
For `CCCCCCCCCCCCCC(=O)OC(C)C` [ISOPROPYL MYRISTATE] the same measures were 2240 µM (≈ 605 µg/mL), 2240 µM (≈ 605 µg/mL) and 3720 µM (≈ 1000 µg/mL).
For the compound `CCCCCCCCCCCCCC(=O)OC` [METHYL TETRADECANOATE], the MIC in the assay on Staphylococcus aureus was 4170 µM (≈ 1010 µg/mL); with Micrococcus luteus it was 5130 µM (≈ 1240 µg/mL); in the assay with Escherichia coli, 4170 µM (≈ 1010 µg/mL).
On to `CCCCCCCCCCCCCC(=O)O` [MYRISTIC ACID], for which the figures for the MIC with Staphylococcus aureus, with Micrococcus luteus and in the assay with Escherichia coli were 3310 µM (≈ 756 µg/mL), 3310 µM (≈ 756 µg/mL) and 5500 µM (≈ 1260 µg/mL), respectively.
For `CCCCCCCCCCCCCC(=O)OCCCCCCCC` [OCTYL TETRADECANOATE], the results for the MIC in the assay on Staphylococcus aureus, with Micrococcus luteus and in the assay with Escherichia coli were 1170 µM (≈ 400 µg/mL), 1170 µM (≈ 400 µg/mL) and 2340 µM (≈ 798 µg/mL), respectively.
As for `CCCCCCCCCCCCCC(=O)OCCCCC` [PENTYL TETRADECANOATE], the values for the MIC with Staphylococcus aureus, in the assay on Micrococcus luteus and in the assay on Escherichia coli were 2000 µM (≈ 596 µg/mL), 2000 µM (≈ 596 µg/mL) and 3020 µM (≈ 901 µg/mL), respectively.
With `CCCCCCCCCCCCCC(=O)OCCC` [PROPYL TETRADECANOATE], the MIC with Staphylococcus aureus was 2340 µM (≈ 634 µg/mL); with Micrococcus luteus it was 2340 µM (≈ 634 µg/mL); in the assay on Escherichia coli, 4570 µM (≈ 1240 µg/mL).
Turning to `CCCCCCCCCCCCCC(N)=O` [TETRADECANAMIDE], the MIC in the assay with Staphylococcus aureus is 2570 µM (≈ 584 µg/mL); with Micrococcus luteus, 5130 µM (≈ 1170 µg/mL); in the assay on Escherichia coli it was 3090 µM (≈ 703 µg/mL).
For `CCCCCCCCCCCCCC(=O)NN` [TETRADECANEHYDRAZIDE] the same measures were 4170 µM (≈ 1010 µg/mL), 5130 µM (≈ 1240 µg/mL) and 4170 µM (≈ 1010 µg/mL).

The MIC is the least concentration at which growth counts as inhibited.
